Screening data: PubChem BioAssay, Broad Institute
E-selectin induc – induces E-selectin expression in human endothelial cells; AID 686992; P16581; activation, % at 7.58 µM; hit rate 0.37% among 260,000; HUVEC E-selectin immunofluorescence imaging; normalized: neutral wells 0, TNF-alpha wells 100;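 active = mean E-selectin-positive cell signal at least 10% of the positive control, reached in at least 60% of replicates, without over 20% cell loss; inconclusive = no rule given, readout overlaps actives, possibly toxicity-flagged; inactive = the rest, including those meeting only one limit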
Target sequence (P16581 whole entry, looked up): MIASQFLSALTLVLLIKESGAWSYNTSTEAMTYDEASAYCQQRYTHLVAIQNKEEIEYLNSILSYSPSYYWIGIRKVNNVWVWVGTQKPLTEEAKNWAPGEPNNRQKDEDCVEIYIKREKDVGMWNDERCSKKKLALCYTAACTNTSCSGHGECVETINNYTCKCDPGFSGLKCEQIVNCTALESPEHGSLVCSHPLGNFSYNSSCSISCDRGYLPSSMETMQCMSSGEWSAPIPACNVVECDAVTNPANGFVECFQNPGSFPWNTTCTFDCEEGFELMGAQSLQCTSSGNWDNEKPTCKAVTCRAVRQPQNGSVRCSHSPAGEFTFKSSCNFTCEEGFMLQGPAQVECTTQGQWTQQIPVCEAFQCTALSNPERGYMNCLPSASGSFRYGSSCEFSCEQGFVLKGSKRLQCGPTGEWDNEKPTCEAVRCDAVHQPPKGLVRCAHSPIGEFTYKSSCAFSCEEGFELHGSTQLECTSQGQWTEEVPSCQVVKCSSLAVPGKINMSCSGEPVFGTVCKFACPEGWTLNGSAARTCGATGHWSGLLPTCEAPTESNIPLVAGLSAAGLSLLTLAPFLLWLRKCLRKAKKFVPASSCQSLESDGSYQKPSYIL
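Assay system: HUVEC, human umbilical vein endothelial cells / Amount: 3,000 HUVEC/well / Controls: TNF-alpha positive control, DMSO neutral control / Compound dosing: single concentration / Medium: EGM-2 over gelatin coat / Evaluation: percent E-selectin-positive cells / Signal: immunofluorescence imaging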
Xi reactivation – activators of X-chromosome reactivation in mouse fibroblasts | XiGFP mouse fibroblasts, % GFP-positive cells imaging, 3 d; cells co-treated with 5-aza-dC sensitizer; scaled so ellipticine positive control = 100% | activation, % at 7.58 µM | hit rate 0.055% among 360,000 | AID 743238;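 active = mean normalized replicate activation at least 10% and every replicate at or above 10%; inconclusive = only one of the two criteria met; inactive = mean below 10% and not all replicates reach 10%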;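 also: 0% = median of on-plate neutral control wells and 100% = ellipticine 6 µM median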
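Schedule: 3 d treatment, 15 min room-temperature fixation; system: 68-5-11 XiGFP fibroblast line; buffer or medium: DMEM plus 5-aza-dC sensitizer; control set: ellipticine 6 µM positive control; compound: one concentration, pinned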
S100A4 MyoIIA – inhibitors of human S100A4 binding to myosin IIA peptide | P26447 | S100A4/TAMRA-MyoIIA peptide fluorescence polarization | inhibition, % at 10.7 µM | hit rate 0.14% among 360,000;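 active = mean inhibition of at least 70% across replicates, with every replicate also reaching that level; inconclusive = mean inhibition reaches 70% but some replicates fall short; inactive = mean inhibition below 70%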
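assay system = human S100A4 monomer with TAMRA-labelled myosin IIA peptide | also added = labelled myosin peptide probe, 5 nM | incubation = 5 min between mix addition and reading | control set = DMSO and TFP controls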
DENV2 CPE rescue – protects cells from dengue virus 2 cytopathic effect; DENV2-infected cells, cytopathic effect rescue, plate reader; CPE inhibition, % at 9.99 µM; hit rate 1.7% among 350,000; AID 651640; in the data active = CPE inhibition above about 20%, passing the limit was not always enough; inconclusive = no clear call, values can overlap the other calls; tested in BHK-21 cells;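 also: 0% = median of neutral control wells and 100% = median of positive control wells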
Active calls of the source: *. Only some compounds are listed: those with a hit (about 2% of all), similar ones and a draw of the others.

How did C[C@@H]1CN([C@H](C)CO)C(=O)c2cc(NC(=O)CCCCCC(=O)Nc3ccccc3N)ccc2O[C@@H]1CN(C)S(=O)(=O)c1cccs1 do in these assays?
Xi reactivation: 0.0; S100A4 MyoIIA: -1.1; DENV2 CPE rescue: -7.1

Results for N#Cc1cccc(-c2ccc3c(c2)[C@@H]2[C@@H](CCN2S(=O)(=O)c2ccccc2)[C@@H](CO)N3)c1 ?
E-selectin induc: -0.3; Xi reactivation: -0.1; S100A4 MyoIIA: -2.1; DENV2 CPE rescue: -3.1

Results for O=C(NC1CCCc2c1cnn2-c1ccccc1F)c1ccncc1 (stereo not drawn) ?
E-selectin induc: 0.1; Xi reactivation: 0.2; S100A4 MyoIIA: -1.4; DENV2 CPE rescue: 25.0*

What do the screens show for `COc1ccccc1NC(=O)CN1CCOCC1`?
E-selectin induc: -0.1; Xi reactivation: 0.2; S100A4 MyoIIA: 1.4; DENV2 CPE rescue: 74.9*

How did Cc1c(Cl)c(C(=O)N2CCCC2)nn1C do in these assays?
Xi reactivation: 0.0; S100A4 MyoIIA: -4.6; DENV2 CPE rescue: 121.2*

Results for COc1ccc(-c2ccc3c(c2)[C@@H]2[C@@H](CCN2C(=O)C2CCOCC2)[C@@H](CO)N3C)cc1 ?
E-selectin induc: 2.9; Xi reactivation: 0.0; DENV2 CPE rescue: 115.0*

Results for CO[C@H]1CN(C)C(=O)c2ccc(NC(=O)Nc3ccccc3F)cc2OC[C@H](C)N(C)C[C@H]1C ?
E-selectin induc: 0.4; Xi reactivation: 0.1; S100A4 MyoIIA: 7.6; DENV2 CPE rescue: 33.2*

What do the screens show for `CC1CC(C)CN(C(=O)c2cccc(S(=O)(=O)Nc3cc(C(F)(F)F)ccc3Cl)c2)C1` (stereo not drawn)?
E-selectin induc: -0.2; Xi reactivation: 0.0; S100A4 MyoIIA: 1.0; DENV2 CPE rescue: -3.6

Results for CC=Cc1ccc2n(c1=O)C[C@H]1[C@H](CO)[C@@H](C(=O)NCc3ccncc3)N(C(=O)NC3CCCC3)[C@@H]21 (mixture of isomers) ?
E-selectin induc: 0.2; Xi reactivation: 0.0; S100A4 MyoIIA: 0.7; DENV2 CPE rescue: -5.0

How did COc1ccc(S(=O)(=O)Nc2ccc3c(c2)C(=O)N([C@H](C)CO)C[C@@H](C)[C@@H](CN(C)C(=O)Nc2cccc4ccccc24)O3)cc1 do in these assays?
E-selectin induc: 74.9*; Xi reactivation: -0.1; S100A4 MyoIIA: 6.5; DENV2 CPE rescue: 3.6

How did COC(=O)c1ccc2nc(-c3ccco3)c(Cc3ccsc3)n2c1 do in these assays?
E-selectin induc: 0.0; Xi reactivation: -0.1; S100A4 MyoIIA: -4.1; DENV2 CPE rescue: 68.1*

How did Cc1noc(C)c1NC(=O)N(C)C[C@H]1OCCCC[C@H](C)Oc2ccc(NC(=O)NC3CCCCC3)cc2C(=O)N([C@H](C)CO)C[C@@H]1C do in these assays?
Xi reactivation: 0.0; S100A4 MyoIIA: 1.0; DENV2 CPE rescue: 18.1

What do the screens show for `O=C(c1cccnc1)N1CC2(C1)[C@H](c1ccccc1)[C@@H](CO)N2CC1CC1`?
E-selectin induc: 0.0; Xi reactivation: 5.6; S100A4 MyoIIA: -12.2; DENV2 CPE rescue: 9.9

Results for COc1ccc(NC(=O)Nc2ccc3c(c2)[C@@H]2C[C@@H](CC(=O)NCc4ccccc4F)O[C@H](CO)[C@@H]2O3)cc1 ?
E-selectin induc: -0.2; Xi reactivation: 0.0; S100A4 MyoIIA: 10.9; DENV2 CPE rescue: -0.4

How did O=C(C[C@H]1C=C[C@@H](NC(=O)c2ccc(F)cc2)[C@H](CO)O1)NCc1ccncn1 do in these assays?
E-selectin induc: -0.5; Xi reactivation: -0.3; S100A4 MyoIIA: 5.9; DENV2 CPE rescue: 2.8

Results for COC(=O)C1=C(C)N(Cc2ccco2)C(=O)N[C@@H]1c1ccco1 ?
E-selectin induc: -0.3; Xi reactivation: 0.1; S100A4 MyoIIA: -1.7; DENV2 CPE rescue: 59.5*

How did COc1ccc(S(=O)(=O)N(C)C[C@H]2OCCCC[C@H](C)Oc3ccc(NC(=O)NC(C)C)cc3C(=O)N([C@H](C)CO)C[C@H]2C)cc1 do in these assays?
E-selectin induc: 0.1; Xi reactivation: 0.2; S100A4 MyoIIA: 1.9; DENV2 CPE rescue: -4.5

What do the screens show for `Cc1cc(NC(=O)c2ccc([N+](=O)[O-])cc2)n(CCC#N)n1`?
E-selectin induc: 2.7; Xi reactivation: 0.0; S100A4 MyoIIA: -6.8; DENV2 CPE rescue: 42.9*

How did C[C@@H]1CCCCO[C@@H](CN(C)S(=O)(=O)c2ccc(Cl)cc2)[C@@H](C)CN([C@@H](C)CO)C(=O)c2cc(NS(C)(=O)=O)ccc2O1 do in these assays?
E-selectin induc: -0.1; Xi reactivation: 3.7; S100A4 MyoIIA: 2.5; DENV2 CPE rescue: 1.6

What do the screens show for `C[C@@H]1CN([C@@H](C)CO)C(=O)Cc2cc(NC(=O)Cc3ccccc3)ccc2O[C@H]1CN(C)S(C)(=O)=O`?
E-selectin induc: 6.7; Xi reactivation: 0.3; S100A4 MyoIIA: -40.6; DENV2 CPE rescue: 0.2
